ChEMBL document CHEMBL1914324, “Discovery of novel spirocyclic inhibitors of fatty acid amide hydrolase (FAAH). Part 2. Discovery of 7-azaspiro[3.5]nonane urea PF-04862853, an orally efficacious inhibitor of fatty acid amide hydrolase (FAAH) for pain” (Bioorg Med Chem Lett, 2011)
The source made the active and inactive calls.

Assays:
[1] = target: T1, Fatty-acid amide hydrolase 1 (Homo sapiens) (UniProt O00519); test: Inhibition of FAAH in human brain membrane using rhodamine-tagged fluorophosphonate probe at 100 uM by competitive activity-based protein profiling method; assay type: cell membranes
T1 sequence (whole entry): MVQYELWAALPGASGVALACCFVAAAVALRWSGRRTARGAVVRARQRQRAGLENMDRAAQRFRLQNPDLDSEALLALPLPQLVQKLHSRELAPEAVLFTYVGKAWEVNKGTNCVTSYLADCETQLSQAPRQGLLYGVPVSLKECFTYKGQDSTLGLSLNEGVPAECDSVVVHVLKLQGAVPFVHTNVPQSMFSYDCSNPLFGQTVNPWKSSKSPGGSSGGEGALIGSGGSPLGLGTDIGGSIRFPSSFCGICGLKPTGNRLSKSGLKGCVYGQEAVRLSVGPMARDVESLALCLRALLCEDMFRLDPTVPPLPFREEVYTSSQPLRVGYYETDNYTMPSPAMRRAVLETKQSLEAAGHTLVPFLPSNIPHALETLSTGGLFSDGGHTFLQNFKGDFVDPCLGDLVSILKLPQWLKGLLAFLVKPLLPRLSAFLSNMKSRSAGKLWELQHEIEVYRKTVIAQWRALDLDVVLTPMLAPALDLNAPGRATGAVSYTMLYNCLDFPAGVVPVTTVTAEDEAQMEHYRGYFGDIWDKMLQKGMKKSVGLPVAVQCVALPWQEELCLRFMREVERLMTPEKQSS
Summary of the method: (§1)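 Competitive activity-based protein profiling against >200 human serine hydrolases, FAAH included. Compound tested at 100 µM in human brain membrane and soluble liver proteomes. Residual hydrolase activity labelled with a rhodamine-tagged fluorophosphonate probe.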

Rattus norvegicus [2] = test: Inhibition of FAAH in rat CFA model at 3 mg/kg, po after 3 hrs; assay type: functional; conditions: for minimal effective dose: read-out: MED
[3] = target: T2, Voltage-gated inwardly rectifying potassium channel KCNH2 (Homo sapiens, UniProt Q12809); test: Displacement of dofetilide from ERG
T2 sequence (Q12809 whole entry): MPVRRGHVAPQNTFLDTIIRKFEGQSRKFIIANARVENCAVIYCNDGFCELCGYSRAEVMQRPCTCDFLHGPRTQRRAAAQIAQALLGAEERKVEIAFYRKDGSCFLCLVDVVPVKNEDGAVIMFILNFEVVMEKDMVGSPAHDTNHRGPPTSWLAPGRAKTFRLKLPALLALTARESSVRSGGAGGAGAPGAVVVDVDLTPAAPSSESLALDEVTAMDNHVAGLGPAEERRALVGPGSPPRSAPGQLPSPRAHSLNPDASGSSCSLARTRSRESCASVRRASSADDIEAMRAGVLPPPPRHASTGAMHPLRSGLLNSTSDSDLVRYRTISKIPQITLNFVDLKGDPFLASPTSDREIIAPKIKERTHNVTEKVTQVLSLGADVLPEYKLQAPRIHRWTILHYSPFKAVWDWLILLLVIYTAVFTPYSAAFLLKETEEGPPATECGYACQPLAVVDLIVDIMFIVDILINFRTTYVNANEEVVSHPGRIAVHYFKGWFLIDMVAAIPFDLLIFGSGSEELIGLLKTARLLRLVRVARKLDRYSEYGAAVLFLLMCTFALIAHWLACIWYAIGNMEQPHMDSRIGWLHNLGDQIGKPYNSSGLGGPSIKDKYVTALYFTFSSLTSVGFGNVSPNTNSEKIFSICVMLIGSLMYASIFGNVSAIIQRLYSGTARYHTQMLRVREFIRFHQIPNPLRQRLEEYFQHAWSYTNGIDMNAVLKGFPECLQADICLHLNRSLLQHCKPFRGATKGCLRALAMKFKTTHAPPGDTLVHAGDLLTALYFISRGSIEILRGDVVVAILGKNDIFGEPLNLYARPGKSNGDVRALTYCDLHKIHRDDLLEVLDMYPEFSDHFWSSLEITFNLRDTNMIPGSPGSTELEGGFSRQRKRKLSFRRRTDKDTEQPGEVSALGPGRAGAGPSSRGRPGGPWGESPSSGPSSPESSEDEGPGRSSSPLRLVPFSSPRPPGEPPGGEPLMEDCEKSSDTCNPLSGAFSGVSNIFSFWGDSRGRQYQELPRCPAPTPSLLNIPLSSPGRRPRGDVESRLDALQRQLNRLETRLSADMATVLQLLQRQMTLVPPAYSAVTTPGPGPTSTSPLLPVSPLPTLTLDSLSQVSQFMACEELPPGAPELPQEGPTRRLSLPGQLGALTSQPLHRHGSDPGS

[4] = target: T3, Fatty-acid amide hydrolase 1 (Rattus norvegicus) (UniProt P97612); test: Ratio of Kinact to Ki for rat FAAH activity
T3 sequence (whole entry): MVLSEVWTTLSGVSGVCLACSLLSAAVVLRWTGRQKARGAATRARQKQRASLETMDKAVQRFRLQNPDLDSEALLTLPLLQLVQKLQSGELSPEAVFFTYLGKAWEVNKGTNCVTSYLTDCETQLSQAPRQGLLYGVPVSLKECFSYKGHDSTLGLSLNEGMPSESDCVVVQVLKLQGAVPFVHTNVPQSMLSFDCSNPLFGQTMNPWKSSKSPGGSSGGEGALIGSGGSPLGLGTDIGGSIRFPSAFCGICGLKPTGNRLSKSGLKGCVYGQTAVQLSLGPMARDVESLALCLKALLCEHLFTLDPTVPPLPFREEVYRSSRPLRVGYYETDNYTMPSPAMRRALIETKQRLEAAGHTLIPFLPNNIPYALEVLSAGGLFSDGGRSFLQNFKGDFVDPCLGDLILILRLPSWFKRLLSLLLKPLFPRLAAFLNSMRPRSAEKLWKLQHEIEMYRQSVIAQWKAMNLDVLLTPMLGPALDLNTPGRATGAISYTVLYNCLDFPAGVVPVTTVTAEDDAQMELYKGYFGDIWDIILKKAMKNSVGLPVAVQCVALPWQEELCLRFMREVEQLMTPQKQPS
Summary of the method: (§2)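 kinact/Ki determined against human and rat FAAH. Each value is the average of at least two independent determinations.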

[5] = target: T1, Fatty-acid amide hydrolase 1 (Homo sapiens); test: Ratio of Kinact to Ki for human FAAH activity; summary of the method: as §2
[6] = target: T1, Fatty-acid amide hydrolase 1 (Homo sapiens); test: Inhibition of FAAH in human liver proteomes using rhodamine-tagged fluorophosphonate probe at 100 uM by competitive activity-based protein profiling method; summary of the method: as §1
[7] = Inhibition of cytochrome P450; assay type: ADME
[8] = Clearance in rat CFA model at 3 mg/kg, po; assay type: ADME, organism-based; design: dose 3 mg/kg, route oral; conditions: in vivo
Summary of the method: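 Rats in the CFA model screened at a single oral dose of 3 mpk. Plasma compound concentrations determined, including at 24 h. Clearance estimated from the 3 h and 24 h time points.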

[9] = Oral bioavailability in rat CFA model at 3 mg/kg; assay type: ADME, organism-based; conditions: in vivo
[10] = Oral bioavailability in dog; assay type: ADME, organism-based, Canis lupus familiaris; conditions: in vivo
[11] = Clearance in dog; assay type: ADME, organism-based, Canis lupus familiaris; conditions: in vivo
Rattus norvegicus [12] = test: Volume of distribution at steady state in rat CFA model at 3 mg/kg, po; assay type: ADME, organism-based; design: dose 3 mg/kg, route oral; conditions: in vivo
[13] = Half life in dog; assay type: ADME, organism-based, Canis lupus familiaris; conditions: in vivo
Rattus norvegicus [14] = test: Inhibition of FAAH in rat CFA model leukocytes assessed as residual activity using 3H-anandamide as substrate at 0.3 mg/kg, po after 4 hrs; assay type: functional, organism-based; design: dose 0.3 mg/kg
Summary of the method: (§3)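 Rats with CFA-induced inflammatory pain dosed orally. Brain tissue and leukocytes collected 4 h post dose. Residual FAAH activity measured with 3H-anandamide as substrate. n = 4 animals/group. PK, biomarker and behavioural samples taken from the same animals.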

Rattus norvegicus [15] = test: Inhibition of FAAH in orally dosed rat CFA model assessed as elevation of […]anandamide concentration in plasma after 4 hrs; assay type: functional, organism-based
Salmonella typhimurium = test: Mutagenic activity in Salmonella Typhimurium by Ames test; assay type: toxicity, organism-based; conditions: salmonella enterica subsp. enterica serovar typhimurium
[16] = target: T2, Voltage-gated inwardly rectifying potassium channel KCNH2; test: Inhibition of human ERG
[17] = Plasma concentration in rat CFA model at 3 mg/kg, po after 4 hrs; assay type: ADME, organism-based; design: dose 3 mg/kg, route oral
Summary of the method: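 CFA rats given compound orally; plasma sampled 4 h post dose. Compound levels determined by LC/MS. n = 4 animals/group.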

Rattus norvegicus [18] = species on record: Rattus norvegicus; test: Antiinflammatory activity against rat CFA model assessed as minimum effective dose after 4 hrs; assay type: functional; conditions: read-out: MED
Summary of the method: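 CFA inflammatory pain model in rats given compound orally. Paw withdrawal threshold assessed with von Frey filaments 4 h post dose. N = 8 animals/group; significance versus vehicle by ANOVA/Dunnett's (p <0.05). Minimum efficacious dose defined as exposure giving >95% FAAH inhibition.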

Rattus norvegicus [19] = test: Inhibition of FAAH in orally dosed rat CFA model assessed as elevation of […]anandamide concentration in brain after 4 hrs; assay type: functional, organism-based
[20] = Genotoxicity in micronucleus
[21] = Volume of distribution at steady state in dog; assay type: ADME, organism-based, Canis lupus familiaris; conditions: in vivo, read-out: Vdss
[22] = Half life in rat CFA model at 3 mg/kg, po; assay type: ADME, organism-based; design: dose 3 mg/kg, route oral; conditions: in vivo
Rattus norvegicus [23] = test: Inhibition of FAAH in rat CFA model brain isolates assessed as residual activity using 3H-anandamide as substrate at 0.3 mg/kg, po after 4 hrs; assay type: functional, organism-based; design: dose 0.3 mg/kg; summary of the method: as §3

Compound | inhibition [1] | activity call (active/not active) (Rattus norvegicus [2]) | inhibition (INH) [3] | Ratio [4] [M⁻¹ s⁻¹] | Ratio [5] [M⁻¹ s⁻¹] | inhibition [6] | inhibition (INH) [7] | minimal effective dose (Rattus norvegicus [2]) [mg/kg] | other results
CCc1cccc(C2CC3(CCN(C(=O)Nc4onc(C)c4C)CC3)C2)c1 | Active | inactive | Not Active | 1340 | 5670 | Active | Not Active |  | 
Cc1noc(NC(=O)N2CCC3(CC2)CC(c2cccc(OC(F)(F)F)c2)C3)c1C | Active | Active | Not Active | 3860 | 2830 | Active | Not Active | 1 | 
Cn1nnnc1NC(=O)N1CCC2(CC1)CC(c1cccc(C(F)(F)F)c1)C2 | Active | Active | Not Active | 5750 | 12400 | Active | Not Active | 1 | 
Cc1noc(NC(=O)N2CCC3(CC2)CC(c2ccc(F)c(Cl)c2)C3)c1C | Active | Active | Not Active | 5820 | 4190 | Active | Not Active | 0.3 | CL/F [8]: 8.5 mL/min/kg; bioavailability [9]: 53%; bioavailability [10]: 33%; clearance [11]: 11.1 mL/min/kg; Vdss (Rattus norvegicus [12]): 3.4 L/kg; half-life [13]: 7.8 h; inhibition (Rattus norvegicus [14]): Active; inhibition (Rattus norvegicus [15]): Dose-dependent effect; Activity (Salmonella typhimurium): Non-toxic; inhibition (INH) [16]: Not Active; concentration at 4 h [17]: 459 nM; minimal effective dose (Rattus norvegicus [18]): 0.3 mg/kg; inhibition (Rattus norvegicus [19]): Dose-dependent effect; Activity [20]: Non-toxic; Vd [21]: 5 L/kg; half-life [22]: 7.1 h; inhibition (Rattus norvegicus [23]): Active
Cn1nnnc1NC(=O)N1CCC2(CC1)CC(c1cccc(OC(F)(F)F)c1)C2 | Active | Active | Not Active | 4570 | 13200 | Active | Not Active | 0.1 | 
Cn1nnnc1NC(=O)N1CCC2(CC1)CC(c1cccc(C(F)(F)F)c1)CO2 (stereo in doubt; form 1) [listing 1 of 2 here] | Active | Active |  | 2160 | 4600 | Active |  |  | 
Cn1nnnc1NC(=O)N1CCC2(CC1)CC(c1cccc(C(F)(F)F)c1)CO2 (stereo in doubt; form 1) [listing 2 of 2 here] |  |  | Not Active |  |  |  | Not Active | 1 | 
Cc1noc(NC(=O)N2CCC3(CC2)CC(c2cccc(Cl)c2)C3)c1C | Active | Active | Not Active | 3560 | 3940 | Active | Not Active | 1 | 
Cn1nnnc1NC(=O)N1CCC2(CC1)CC(c1cccc(OC(F)(F)F)c1)CO2 (stereo not drawn) | Active | Active | Not Active | 4560 | 7110 | Active | Not Active | 0.1 | 
Cc1noc(NC(=O)N2CCC3(CC2)CC(c2ccc(C#N)cc2)CO3)c1C (racemic) |  |  |  | 26.1 | 43.2 |  |  |  | 
Cc1noc(NC(=O)N2CCC3(CC2)CC(c2ccc(Cl)c(Cl)c2)C3)c1C |  |  |  | 3470 | 4550 |  |  |  | 
Cn1nnnc1NC(=O)N1CCC2(CC1)CC(c1cccc(C(F)(F)F)c1)CO2 (stereo in doubt; form 2) |  |  |  | 2110 | 3760 |  |  |  | 
COc1cccc(C2CC3(CCN(C(=O)Nc4onc(C)c4C)CC3)C2)c1 |  |  |  | 741 | 2190 |  |  |  | 
